Consider 20 compounds from PubChem BioAssay AID504469 (NMMLSC, 2011).

Structures are written as SMILES. Activity calls are given as the source filed them.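 How the source made its calls: active means compounds whose fitted GFP dose response EC50 is at or below 33 microM; inactive means the rest.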

A word on the EC50: it is the concentration needed to bring the measured effect to its halfway point.

The test system of one assay is S. cerevisiae LAP4-GFP strain, flow cytometry fluorescence, 3 h. Briefly: yeast TOR reporter LAP4-GFP level changes – cell-based, KU SAR set 2, flow cytometry, SAR follow-up (AID 504469).
Conditions: not given
A digest of the protocol: (§1)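 Test system: S. cerevisiae LAP4-GFP yeast strain; Input: yeast cells diluted to OD600 of 0.2; Dosing: compound dose-response series; Buffer or medium: synthetic complete yeast growth medium; Incubation: 3 h compound treatment, 30 °C; Detection: Flow-cytometric GFP fluorescence in kMESF units; Read-out basis: EC50 of background-corrected GFP signal.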
(In flow cytometry, cells or beads pass a laser one at a time.)
For `CNc1nc(N)cc(Nc2cccc(Cl)c2)n1`, the EC50 was 101 µM (inactive).

`CNc1nc(N)c(C(=O)c2ccc(C)c(C)c2)c(Nc2cccc(Cl)c2)n1`: the EC50 was 80.9 µM (inactive).

Tested on in a further assay: not listed separately
The assay is described as above. The conditions noted are these: S. cerevisiae LAP4-GFP strain, flow cytometry fluorescence, 3 h; at 100 µM (top of the series). A digest of the protocol:
as §1
With `CNc1nc(N)c([N+](=O)[O-])c(Nc2ccccc2Br)n1`, the GFP fluorescence (kMESF) is 6.28 kMESF (inactive).

Regarding `CNc1nc(N)c([N+](=O)[O-])c(Nc2cccc(Br)c2)n1`, the GFP fluorescence (kMESF) is 6.21 kMESF (inactive).

Consider `CNc1nc(NC2CCCCC2)c([N+](=O)[O-])c(N2CCOCC2)n1`, for which the GFP fluorescence (kMESF) was 6.42 kMESF (inactive).

In the case of `CCNc1nc(NC2CCCCC2)c([N+](=O)[O-])c(N2CCOCC2)n1`, the GFP fluorescence (kMESF) was 6.5 kMESF (inactive).

On to `CNc1nc(N)c([N+](=O)[O-])c(Nc2cccc(Oc3ccccc3)c2)n1`, for which the GFP fluorescence (kMESF) was 6.57 kMESF (inactive).

Turning to `CNc1nc(N)c([N+](=O)[O-])c(Nc2cccc(OC)c2)n1`, the GFP fluorescence (kMESF) is 6.21 kMESF (inactive).

Turning to `CNc1nc(N)c([N+](=O)[O-])c(Nc2ccccc2F)n1`, the GFP fluorescence (kMESF) is 6.21 kMESF (inactive).

As to `CCNc1nc(N)c([N+](=O)[O-])c(Nc2cccc(Cl)c2)n1`, the GFP fluorescence (kMESF) was 6.21 kMESF (inactive).

Consider `CNc1nc(NC)c([N+](=O)[O-])c(Nc2cccc(Cl)c2)n1`, for which the GFP fluorescence (kMESF) is 6.28 kMESF (inactive).

Staying with this assay, now noted: S. cerevisiae LAP4-GFP strain, flow cytometry fluorescence, 3 h; at 300 µM (top of the series).
As for `CCOC(=O)c1c(N)nc(NC)nc1Nc1cccc(F)c1`, the GFP fluorescence (kMESF) is 4.41 kMESF (inactive).

Turning to `COC(=O)c1cccc(-c2cc(Nc3cc(C)[nH]n3)nc(NCc3ccccc3)n2)c1`, the GFP fluorescence (kMESF) is 4.28 kMESF (inactive).

Take `Cc1cc(Nc2cc(-c3ccccc3)nc(NCc3ccccc3)n2)n[nH]1`: the GFP fluorescence (kMESF) was 4.41 kMESF (inactive).

With `O=[N+]([O-])c1c(NC2CCCCC2)nc(NCc2ccccc2)nc1N1CCOCC1`, the GFP fluorescence (kMESF) is 4.34 kMESF (inactive).

As to `COc1cccc(-c2cc(Nc3cc(C)[nH]n3)nc(NCc3ccccc3)n2)c1`, the GFP fluorescence (kMESF) is 4.54 kMESF (inactive).

Take `CNc1nc(N)cc(Nc2ccccc2F)n1`: the GFP fluorescence (kMESF) is 4.66 kMESF (inactive).

On to `Cc1cc(Nc2cc(Nc3ccccc3)nc(NCc3ccccc3)n2)n[nH]1`, for which the GFP fluorescence (kMESF) was 4.28 kMESF (inactive).

In the case of `COc1ccccc1-c1cc(Nc2cc(C)[nH]n2)nc(NCc2ccccc2)n1`, the GFP fluorescence (kMESF) was 4.66 kMESF (inactive).

In the case of `CNc1nc(N)cc(Oc2cccc(Cl)c2)n1`, the GFP fluorescence (kMESF) is 4.73 kMESF (inactive).
